Reference: ChEMBL document CHEMBL2169872, “(S)-N-(2,5-Dimethylphenyl)-1-(quinoline-8-ylsulfonyl)pyrrolidine-2-carboxamide as a small molecule inhibitor probe for the study of respiratory syncytial virus infection” (J Med Chem, 2012)
Values after ≈ are worked out from the molar mass of the structure shown.

Legend:
[1] = system: Respiratory syncytial virus; experiment: Antiviral activity against Respiratory syncytial virus Long infected in human Hep2 cells assessed as reduction in virus-induced cytopathogenicity by Cell Titer-Glo assay; type: functional, organism-based; conditions: HEp-2
HEp-2 [2] = experiment: Cytotoxicity against human Hep2 cells by Cell Titer-Glo assay; type: cell-based
[3] = Selectivity index, ratio of CC50 for human Hep2 cells to EC50 for Respiratory syncytial virus Long infected in human Hep2 cells
[4] = system: Respiratory syncytial virus; experiment: Antiviral activity against Respiratory syncytial virus Long infected in human Hep2 cells assessed as log reduction in virus titer at 25 uM by virus plaque reduction assay; type: functional, HEp-2
[5] = Chemical stability in 50% PBS/50% acetonitrile solution assessed as unchanged parent compound remaining after 48 hrs; type: physicochemical; conditions: read-out: Stability
[6] = system: Respiratory syncytial virus; experiment: Antiviral activity against Respiratory syncytial virus Long infected in human Hep2 cells assessed as post infection time duration of protection against virus-induced cytopathogenicity by Cell Titer-Glo assay; type: functional, HEp-2
In short: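 HEp-2 cells seeded at 10 000 cells/well, held 24 h at 37 °C, 5% CO2, then infected with hRSV Long at MOI 3.0 at time 0. Compound added at 25 μM final, in triplicate, at −1, 0, 1, 2, 3, 5, 7, 21 or 24 h pi. Incubated 6 days at 37 °C, 5% CO2. Read by Cell Titer-Glo luminescence after 30 min room-temperature equilibration and 10 min reagent incubation. Uninfected and infected untreated wells served as controls.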

[7] = Aqueous solubility in PBS buffer; type: physicochemical
[8] = system: Respiratory syncytial virus; experiment: Antiviral activity against Respiratory syncytial virus Long infected in human Hep2 cells assessed as protection against virus-induced cytopathogenicity by measuring cell viability at 24 hrs post infection by Cell Titer-Glo assay; type: functional, HEp-2
In short: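 HEp-2 cells seeded at 10 000/well and held 24 h at 37 °C, 5% CO₂, then infected at time 0 with hRSV Long at MOI 3.0. Compound added at 25 μM final, in triplicate, at −1 to 24 h post-infection. After 6 days at 37 °C, plates were brought to room temperature and Cell Titer-Glo luminescence read after 10 min. Cell-only and virus-only controls were included.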

HEp-2 [9] = experiment: Cytotoxicity against uninfected human Hep2 cells assessed as cell viability at 25 uM measured after 144 hrs by Cell Titer-Glo assay; type: cell-based; conditions: hep-2, 144 h
In short: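 Uninfected HEp-2 cells were given compound at 25 μM at time point 0. Viability was read by Cell Titer-Glo after 144 h.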

Structure (SMILES) | EC50 [1] | CC50 (HEp-2 [2]) | also measured
Cc1ccc(NC(=O)CN(C)S(=O)(=O)c2cccc3cccnc23)c(C)c1 | > 50 µM | > 50 µM | –
Cc1ccc(NC(=O)[C@H]2CCCN2S(=O)(=O)c2cccc3cccnc23)c(C)c1 | > 50 µM | 38.1 µM | selectivity ratio [3]: 0.8
Cc1ccc(NC(=O)[C@@H]2CCCN2S(=O)(=O)c2cccc3cccnc23)c(C)c1 | 2.7 µM | 31.8 µM | FC [4]: 1; selectivity ratio [3]: 11.8
Cc1ccc(NC(=O)CNS(=O)(=O)c2cccc3cccnc23)c(C)c1 | > 50 µM | > 50 µM | –
Cc1ccc(NC(=O)C(C)NS(=O)(=O)c2cccc3cccnc23)c(C)c1 (configuration not stated) | > 50 µM | > 50 µM | –
Cc1ccccc1NC(=O)[C@@H]1CCCN1S(=O)(=O)c1cccc2cccnc12 | 23.8 µM | > 50 µM | –
Cc1cccc(NC(=O)[C@@H]2CCCN2S(=O)(=O)c2cccc3cccnc23)c1 | > 50 µM | 25.5 µM | –
Cc1ccc(NC(=O)[C@@H]2CCCN2S(=O)(=O)c2cccc3cccnc23)cc1 | > 50 µM | 31.7 µM | –
O=C(Nc1ccccc1)[C@@H]1CCCN1S(=O)(=O)c1cccc2cccnc12 | > 50 µM | 35.6 µM | –
CCc1ccccc1NC(=O)[C@@H]1CCCN1S(=O)(=O)c1cccc2cccnc12 | 21.2 µM | > 50 µM | –
CC(C)c1ccccc1NC(=O)[C@@H]1CCCN1S(=O)(=O)c1cccc2cccnc12 | 17.6 µM | 29.9 µM | –
Cc1ccnc(C)c1NC(=O)[C@@H]1CCCN1S(=O)(=O)c1cccc2cccnc12 | > 50 µM | > 50 µM | –
Cc1cc(C)cc(NC(=O)[C@@H]2CCCN2S(=O)(=O)c2cccc3cccnc23)c1 | > 50 µM | 31.3 µM | –
O=C(Nc1ccc(Cl)cc1Cl)[C@@H]1CCCN1S(=O)(=O)c1cccc2cccnc12 | > 50 µM | > 50 µM | –
Cc1ccc(C)c(NC(=O)[C@@H]2CCCN2S(=O)(=O)c2cccc3cccnc23)c1 | 2.3 µM | 30.9 µM | remaining at 48 h [5]: 95.4%; Time [6]: 1 h; FC [4]: 2; solubility [7]: 92.7 µg/mL (≈ 226 µM); Activity [8]: 26%
Cc1cccc(C)c1NC(=O)[C@@H]1CCCN1S(=O)(=O)c1cccc2cccnc12 | > 50 µM | > 50 µM | –
Cc1ccc(Cl)cc1NC(=O)[C@@H]1CCCN1S(=O)(=O)c1cccc2cccnc12 | 2.2 µM | 10 µM | –
Cc1ccc(C(F)(F)F)cc1NC(=O)[C@@H]1CCCN1S(=O)(=O)c1cccc2cccnc12 | > 50 µM | 4.8 µM | –
COc1ccc(C)c(NC(=O)[C@@H]2CCCN2S(=O)(=O)c2cccc3cccnc23)c1 | 4.2 µM | 44.2 µM | FC [4]: 1; Activity (HEp-2 [9]): 88%
Cc1ccc(C(C)C)cc1NC(=O)[C@@H]1CCCN1S(=O)(=O)c1cccc2cccnc12 | > 50 µM | 9.7 µM | –
Cc1ccc(C(C)(C)C)cc1NC(=O)[C@@H]1CCCN1S(=O)(=O)c1cccc2cccnc12 | > 50 µM | 6.5 µM | –
Cc1ccc(Cl)c(NC(=O)[C@@H]2CCCN2S(=O)(=O)c2cccc3cccnc23)c1 | > 50 µM | > 50 µM | –
COc1ccc(C)cc1NC(=O)[C@@H]1CCCN1S(=O)(=O)c1cccc2cccnc12 | > 50 µM | > 50 µM | –
Cc1cc(NC(=O)[C@@H]2CCCN2S(=O)(=O)c2cccc3cccnc23)n(C(C)(C)C)n1 | > 50 µM | > 50 µM | –
Cc1ccc(NC(=O)C2CCCN2S(=O)(=O)c2cccc3cccnc23)c(C)c1 (racemic) | 5 µM | 31.5 µM | FC [4]: 2.1; selectivity ratio [3]: 6.3
NC(=O)c1ncn([C@@H]2O[C@H](CO)[C@@H](O)[C@H]2O)n1 [RIBAVIRIN] | 28.4 µM | 114 µM | Time [6]: 7 h; FC [4]: 2.5; Activity (HEp-2 [9]): 90%
